# Laboratory results as given in ChEMBL document CHEMBL1828547, “Synthesis and antimalarial activity of 2-guanidino-4-oxoimidazoline derivatives” (J Med Chem, 2011).
# Calls of active or inactive are those of the source. The calls are words filed in the database; no cut-off is given here.
# Columns and labels:
# [1] = Half life in im dosed rhesus monkey; type: ADME, organism-based, Macaca mulatta; conditions: in vivo
# [2] = Half life in po dosed rhesus monkey; type: ADME, organism-based, Macaca mulatta; conditions: in vivo
# [3] = tested on: Rhesus monkey; assay: Drug uptake in rhesus monkey after 24 hrs relative to control; type: ADME, organism-based, Macaca mulatta; conditions: in vivo
# [4] = tested on: Rhesus monkey; assay: Drug uptake in im dosed rhesus monkey measured after 24 hrs; type: ADME, organism-based, Macaca mulatta; conditions: in vivo
# [5] = tested on: Rhesus monkey; assay: Drug uptake in po dosed rhesus monkey measured after 24 hrs; type: ADME, organism-based, Macaca mulatta; conditions: in vivo
# [6] = tested on: Rhesus monkey; assay: Drug uptake in im dosed rhesus monkey assessed as 1-(3,4-dichlorophenyl)-2-(1-isopropyl-4,5-dioxo-4,5-dihydro-1H-imidazol-2-yl)guanidine measured after 24 hrs; type: ADME, organism-based, Macaca mulatta; conditions: in vivo
# [7] = tested on: Rhesus monkey; assay: Drug uptake in po dosed rhesus monkey assessed as 1-(3,4-dichlorophenyl)-2-(1-isopropyl-4,5-dioxo-4,5-dihydro-1H-imidazol-2-yl)guanidine measured after 24 hrs; type: ADME, organism-based, Macaca mulatta; conditions: in vivo
# [8] = Metabolic stability in human assessed as half life at 160 mg/kg, po by LC-MS/MS analysis; type: ADME, organism-based; set-up: dose 160 mg/kg, route oral
# [9] = Metabolic stability in mouse assessed as half life at 160 mg/kg, po by LC-MS/MS analysis; type: ADME, organism-based; set-up: dose 160 mg/kg, route oral
# [10] = tested on: Plasmodium falciparum; assay: Antimalarial activity against blood stage Plasmodium falciparum D6 assessed as [3H]-hypoxanthine uptake after 24 hrs by scintillation counting; type: functional, organism-based
# [11] = tested on: Plasmodium falciparum; assay: Antimalarial activity against blood stage Plasmodium falciparum W2 assessed as [3H]-hypoxanthine uptake after 24 hrs by scintillation counting; type: functional, organism-based
# [12] = tested on: Plasmodium falciparum; assay: Antimalarial activity against blood stage Plasmodium falciparum TM91C235 assessed as [3H]-hypoxanthine uptake after 24 hrs by scintillation counting; type: functional, organism-based
# [13] = tested on: Plasmodium berghei; assay: Antimalarial activity against Plasmodium berghei […] mouse model assessed as causal prophylactic activity at 160 mg/kg, po administered one day before infection, on day of infection and one day post infection; type: functional, organism-based; set-up: dose 160 mg/kg
# Method in brief: (§1)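 Sporozoite-challenged exoerythrocytic mouse model using P. berghei. Compound ground and suspended in hydroxyethylcellulose with Tween 80 for oral dosing, given once daily for 3 consecutive days: day before, 4 h before, and day after sporozoite inoculation. Dose in (mg/kg)/day. Mice are scored for protection (causal prophylaxis) and for delay in patency.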
# [14] = Metabolic stability in human assessed as half life at 320 mg/kg, po by LC-MS/MS analysis; type: ADME, organism-based; set-up: dose 320 mg/kg, route oral
# [15] = Metabolic stability in mouse assessed as half life at 320 mg/kg, po by LC-MS/MS analysis; type: ADME, organism-based; set-up: dose 320 mg/kg, route oral; conditions: in vivo
# [16] = tested on: Plasmodium berghei; assay: Antimalarial activity against Plasmodium berghei […] mouse model assessed as causal prophylactic activity at 320 mg/kg, po administered one day before infection, on day of infection and one day post infection; type: functional, organism-based; set-up: dose 320 mg/kg
# Method in brief: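 Sporozoite-inoculated P. berghei exoerythrocytic (EE) mouse model. Compound ground and suspended in hydroxyethylcellulose plus Tween 80 for oral dosing, given once daily for 3 consecutive days: day before, 4 h before, and day after sporozoite inoculation (days −1, 0, 1). Dose in (mg/kg)/day. Read-out is mice protected per group (causal prophylaxis) or delay in patency.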
# [17] = tested on: Plasmodium berghei; assay: Antimalarial activity against Plasmodium berghei […] mouse model assessed as delay in patency time at 160 mg/kg, po administered one day before infection, on day of infection and one day post infection; type: functional; method in brief: as §1
# [18] = tested on: Plasmodium cynomolgi; assay: Antimalarial activity against Plasmodium cynomolgi infected in rhesus monkey assessed as delay in patency time at 50 mg/kg, po administered one day before infection, on day of infection followed by 1 day post infection; type: functional
# Method in brief: (§2)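 Rhesus monkeys challenged with P. cynomolgi sporozoites. Oral dosing on days −1, 0 and 1 in HECT or MC vehicle, with dose in (mg/kg)/day. Read-out is the first day of patency and the delay in patency relative to vehicle-treated controls.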
# [19] = tested on: Plasmodium cynomolgi; assay: Antimalarial activity against Plasmodium cynomolgi infected in rhesus monkey assessed as delay in patency time at 0.316 mg/kg, po administered one day before infection, on day of infection followed by 1 day post infection; type: functional; method in brief: as §2
# [20] = tested on: Plasmodium berghei; assay: Antimalarial activity against Plasmodium berghei […] mouse model assessed as delay in patency time at 40 mg/kg, po administered one day before infection, on day of infection and one day post infection; type: functional; method in brief: as §1
# [21] = tested on: Plasmodium cynomolgi; assay: Antimalarial activity against Plasmodium cynomolgi infected in rhesus monkey assessed as delay in patency time at 1.78 mg/kg, po administered one day before infection, on day of infection followed by 1 day post infection; type: functional; method in brief: as §2
Structure (SMILES),half-life [8] [min],half-life [9] [min],IC50 [10] [µg/mL],IC50 [11] [µg/mL],IC50 [12] [µg/mL],half-life [14] [min],Activity [13],further results
CC(C)N1C(=O)C(=O)NC1=NC(=NC(=O)OC(C)(C)C)Nc1ccc(Cl)c(Cl)c1,,,,,,,,half-life [1]: 70.5 h; half-life [2]: 534 min; Ratio [3]: 10; Drug uptake [4]: 96%; Drug uptake [5]: 86%; Drug uptake [6]: 4%; Drug uptake [7]: 4%
CC(C)N1CC(=O)N=C1N/C(=N\C12CC3CC(CC(C3)C1)C2)Nc1ccc(Cl)c(Cl)c1,20.9,22.3,1.55,2.51,2.6,,inactive,
CC(C)/N=C(\NC1=NC(=O)CN1C(C)C)Nc1ccc(Cl)c(Cl)c1,,,1.65,0.37,> 5,53,,half-life [15]: 17 min; Time [17]: 1 days; Activity [16]: Active; Time [18]: 4 days
COc1cc(C)c2c(Oc3cccc(C(F)(F)F)c3)c(OC)cc(NC(C)CCCN)c2n1 (stereo not drawn) [TAFENOQUINE],,,,,,,,Time [19]: 2 days
CC(C)N1CC(=O)N=C1N/C(=N\C(=O)OC(C)(C)C)Nc1ccc(Cl)c(Cl)c1,12.8,15.8,1.6,0.74,> 5,,Active,Time [18]: 2 days
CN1CC(=O)N=C1N/C(=N\C(=O)OC(C)(C)C)Nc1ccc(Cl)c(Cl)c1,< 10,< 10,1.26,1.72,2.54,,,Time [20]: 2 days; Time [17]: 1 days
COc1cc(NC(C)CCCN)c2ncccc2c1 (stereo not drawn) [PRIMAQUINE],,,,,,,,Time [21]: 5 days
CC(C)N1CC(=O)N=C1NC(=N)Nc1ccc(Cl)c(Cl)c1,> 60,40,3.42,2.57,3.31,,inactive,Time [20]: 6 days
CC(C)NC(=N)NC1=NC(=O)CN1c1cccc(Cl)c1Cl,,,1.1,0.7,2.19,53.7,,half-life [15]: 13.5 min

# More lines, main results first:
half-life [8] [min],half-life [9] [min],IC50 [10] [µg/mL],IC50 [11] [µg/mL],IC50 [12] [µg/mL],half-life [14] [min],Structure (SMILES),Activity [13],further results
,,0.15,0.25,,> 60,CCOC(=O)/N=C(/NC1=NC(=O)CN1c1ccc(Cl)c(Cl)c1)NC(C)C,,half-life [15]: > 60 min; Activity [16]: inactive
,> 60,2.6,> 5,> 5,> 60,CC/N=C(\NC1=NC(=O)CN1c1ccc(Cl)c(Cl)c1)Nc1ccc(Cl)c(Cl)c1,inactive,
> 60,> 60,2.75,1.01,> 5,,CC(C)(C)N1CC(=O)N=C1NC(=N)Nc1ccc(Cl)c(Cl)c1,,Time [17]: 2 days; Activity [16]: Active
,> 60,2.45,2.58,,> 60,CC(C)(C)N/C(=N/C1=NC(=O)CN1c1ccc(Cl)c(Cl)c1)Nc1ccc(Cl)c(Cl)c1,inactive,
,,> 5,> 5,> 5,> 60,CC(C)/N=C(\NC1=NC(=O)CN1C)Nc1ccc(Cl)c(Cl)c1,,half-life [15]: 49.8 min; Time [17]: 2 days
